Results pooled from the literature.
Lines come from different studies, so protocols differ.
Target: Serine/threonine-protein kinase Nek1 (NEK1, Homo sapiens, UniProt Q96PY6)
Sequence (Q96PY6 1-1258, as in one of the studies): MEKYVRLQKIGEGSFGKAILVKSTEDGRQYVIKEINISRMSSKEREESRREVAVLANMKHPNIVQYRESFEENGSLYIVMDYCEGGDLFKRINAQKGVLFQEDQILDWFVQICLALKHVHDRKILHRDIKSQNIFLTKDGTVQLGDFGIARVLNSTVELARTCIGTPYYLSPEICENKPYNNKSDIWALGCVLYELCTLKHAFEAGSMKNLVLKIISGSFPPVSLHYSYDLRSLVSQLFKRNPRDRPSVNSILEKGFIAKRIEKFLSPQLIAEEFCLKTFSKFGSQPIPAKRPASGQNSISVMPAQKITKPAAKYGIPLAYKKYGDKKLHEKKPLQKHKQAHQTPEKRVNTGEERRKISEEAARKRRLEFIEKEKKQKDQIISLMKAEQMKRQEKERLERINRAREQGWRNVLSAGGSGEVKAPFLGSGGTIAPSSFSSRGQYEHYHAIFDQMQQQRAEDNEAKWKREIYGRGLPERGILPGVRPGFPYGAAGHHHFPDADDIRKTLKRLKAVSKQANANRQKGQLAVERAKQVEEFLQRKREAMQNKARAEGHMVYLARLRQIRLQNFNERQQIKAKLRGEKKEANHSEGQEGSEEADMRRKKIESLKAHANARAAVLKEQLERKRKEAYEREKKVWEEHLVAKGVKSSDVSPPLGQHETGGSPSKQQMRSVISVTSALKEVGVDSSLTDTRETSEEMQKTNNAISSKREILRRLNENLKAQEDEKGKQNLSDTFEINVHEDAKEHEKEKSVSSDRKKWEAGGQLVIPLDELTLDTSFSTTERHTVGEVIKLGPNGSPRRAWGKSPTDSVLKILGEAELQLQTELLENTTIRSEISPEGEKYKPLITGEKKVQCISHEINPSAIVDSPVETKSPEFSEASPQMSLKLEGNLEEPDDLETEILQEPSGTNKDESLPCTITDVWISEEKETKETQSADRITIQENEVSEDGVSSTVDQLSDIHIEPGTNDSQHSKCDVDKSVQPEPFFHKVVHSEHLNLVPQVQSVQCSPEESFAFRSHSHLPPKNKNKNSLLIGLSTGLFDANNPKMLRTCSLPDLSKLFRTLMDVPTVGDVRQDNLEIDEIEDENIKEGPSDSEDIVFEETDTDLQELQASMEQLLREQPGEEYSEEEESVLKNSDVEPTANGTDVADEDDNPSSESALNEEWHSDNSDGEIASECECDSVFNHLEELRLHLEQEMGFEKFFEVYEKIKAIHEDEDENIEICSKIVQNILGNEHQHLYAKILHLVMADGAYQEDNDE

| SMILES | observed | action | technique | cells | concentration | quantity | value |
| --- | --- | --- | --- | --- | --- | --- | --- |
| Cn1cc(-c2cc(F)cc(N3CCn4c(cc5c4CCCC5)C3=O)c2CO)cc(Nc2ccc(N3CCN(C4COC4)CC3)cn2)c1=O | enzyme activity | inhibitor | – | – | 0.1 µM | inhibition | -3% |
| Cc1nn(C)cc1-c1nc2c(N3CCN(Cc4ccc(Cl)cc4)CC3)c(Cl)cnc2[nH]1 | binding | – | competition with immobilised ligand | – | 1 µM | remaining binding | 82% |
| CC(C)(C)c1cc(C=C(C#N)C#N)cc(Br)c1O | enzyme activity | inhibitor | – | – | 0.5 µM | remaining activity | 97.7% |
| Nc1ncc(-c2nc(N3CCOCC3)nc(N3CCOCC3)n2)c(C(F)F)n1 | binding | – | competition with immobilised ligand | – | 10 µM | remaining binding | 99% |
| COc1cc(Nc2ncc(F)c(Nc3ccc4c(n3)NC(=O)C(C)(C)O4)n2)cc(OC)c1OC | binding | – | competition with immobilised ligand | – | 10 µM | inhibition | 96% |
| COCc1c(-c2cc3cc(C)cc(OC)c3s2)c2c(N)ncnn2c1CN1CCNC(=O)C1 | cell-free assay | – | competition with immobilised ligand | – | 1 µM | inhibition | 78% |
| Cn1cncc1[C@](O)(COc1ccc(C#N)cc1-c1ccc(OC(F)(F)F)cc1)c1ccc(C#N)cc1 | cell-free assay | – | competition with immobilised ligand | – | 1 µM | remaining binding | 80% |
| O=c1[nH]c2ccccc2n1C1CCN(Cc2ccc(-c3[nH]c4cc5ncnc5cc4nc3-c3ccccc3)cc2)CC1 | cell-free assay | – | – | – | 0.5 µM | remaining signal | 101% |
| Cn1cc(-c2cccc(N3CCc4c(sc5c4CC(C)(C)C5)C3=O)c2CO)cc(Nc2ccncn2)c1=O | enzyme activity | inhibitor | – | – | 1 µM | inhibition | 5% |
| COc1ncccc1-c1cnn2ccc(N3CCN(C(=O)OC(C)C)CC3)nc12 | binding | – | competition with immobilised ligand | – | 1 µM | remaining binding | 100% |
| CCN1CCN(Cc2ccc(NC(=O)c3ccc(C)c(/C=C/c4cnc5[nH]ccc5c4OC)c3)cc2C(F)(F)F)CC1 | target engagement in cells | inhibitor | chemoproteomics | A-375 | 50 nM | inhibition | -17% |
| O=C(NCc1ncc(C(F)(F)F)cc1Cl)c1ccc2c(c1)C1(CCS(=O)(=O)CC1)[C@@H](C1CC1)N2S(=O)(=O)c1ccc(F)cc1 | cell-free assay | – | competition with immobilised ligand | – | 1 µM | remaining binding | 96% |
